The record followed here is ChEMBL document CHEMBL1130095, “Synthesis of analogs of 2-methoxyestradiol with enhanced inhibitory effects on tubulin polymerization and cancer cell growth” (J Med Chem, 1997).

Assay [1] relates to HCT-116. The assay can be described thus: In vitro cytotoxicity value corresponding to 50% growth inhibition against HCT116 (colon) cell line. It counts as functional. As to conditions: Homo sapiens.
In assay [2] the test system is UACC-62. The assay can be described thus: In vitro cytotoxicity value corresponding to 50% growth inhibition against UACC-62(melanoma) cell line. It counts as functional. As to conditions: Homo sapiens.
Assay [3] relates to OVCAR-3. The assay can be described thus: In vitro cytotoxicity value corresponding to 50% growth inhibition against OVCAR-3 (ovarian) cell line. It counts as functional. As to conditions: Homo sapiens.
Assay [4] has as its system DU-145. Briefly: The In vitro cytotoxicity value corresponding to 50% growth inhibition against DU-145 (prostate) cell line. It counts as functional. As to conditions: Homo sapiens.
Assay [5] relates to HOP-62. Briefly: In vitro cytotoxicity value corresponding to 50% growth inhibition against HOP-62(non small cell lung) cell line. The class given is functional. As to conditions: Homo sapiens.
Assay [6] relates to MDA-MB-435. The assay can be described thus: In vitro cytotoxicity value corresponding to 50% growth inhibition against MDA-MB-435 (breast) cell line. It counts as functional. As to conditions: Homo sapiens.
Assay [7] concerns SF-539. The assay can be described thus: The In vitro cytotoxicity corresponding to 50% growth inhibition against […] (central nervous system) cell line. As to conditions: Homo sapiens. It counts as functional.
Assay [8] addresses T1, Tubulin (Bos taurus, UniProt Q6B856+Q862L2+Q862F3). Briefly: Evaluated for inhibition of tubulin polymerization. The class given is functional. A digest of the protocol:
(§1)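 Electrophoretically homogeneous bovine brain tubulin at 1.2 mg/mL (12 µM), preincubated at 26 °C with varying compound concentrations, then chilled on ice before GTP was added. Assembly was followed at 26 °C by turbidity at 350 nm, and the extent was read at 20 min. IC50 was derived graphically from at least two independent assays.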

For assay [9], the system named is Panel (Carcinoma cell lines). Briefly: Mean graph midpoint for growth inhibition of all human cancer cell lines. The class given is functional.
Assay [10] deals with Tubulin beta chain (Bos taurus) (UniProt Q6B856). The assay can be described thus: Evaluated for % inhibition of colchicine binding to tubulin. Also on record: concentration or dose not given beside the values. As to conditions: concentration not given here. A digest of the protocol: (§2)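 Mixtures held 1.0 µM bovine brain tubulin (0.1 mg/mL), 5.0 µM [³H]colchicine and 50 µM inhibitor, incubated 10 min at 37 °C. Bound-colchicine inhibition is given as percent, from triplicate samples in each experiment.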
Sequence of Tubulin beta chain (Bos taurus) (Q6B856 whole entry): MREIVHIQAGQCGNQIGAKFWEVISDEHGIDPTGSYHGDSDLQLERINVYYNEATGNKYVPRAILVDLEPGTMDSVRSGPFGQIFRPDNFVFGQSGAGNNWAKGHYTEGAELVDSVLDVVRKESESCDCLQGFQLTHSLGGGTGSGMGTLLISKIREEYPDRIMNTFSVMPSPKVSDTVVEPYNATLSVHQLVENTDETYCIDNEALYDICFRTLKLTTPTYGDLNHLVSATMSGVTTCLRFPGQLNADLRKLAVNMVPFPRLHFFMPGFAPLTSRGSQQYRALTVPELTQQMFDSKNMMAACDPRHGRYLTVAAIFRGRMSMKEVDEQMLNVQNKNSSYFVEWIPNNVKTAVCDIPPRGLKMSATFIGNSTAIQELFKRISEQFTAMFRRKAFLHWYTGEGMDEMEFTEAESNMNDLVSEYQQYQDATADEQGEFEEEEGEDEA

The subject of assay [11] is SN12C. Briefly: In vitro cytotoxicity value corresponding to 50% growth inhibition against SN12C (renal) cell line. It counts as functional. As to conditions: Homo sapiens.
Assay [12] addresses Estrogen receptor (Rattus norvegicus) (UniProt P06211+Q62986). Briefly: Relative binding affinity for estrogen receptor using a tritium labeled estrogen as the tracer and immature rat uterine cytosol. As to conditions: Uterus. It counts as protein assay. In outline: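 Competitive radiometric binding with a tritiated estrogen tracer and immature rat uterine cytosol as receptor source, incubated at 0 °C for 18 or 20 h. […] Coefficient of variation between replicate experiments is typically below 30%.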

For assay [13], the target named is Tubulin (Bos taurus) (UniProt Q6B856+Q862L2+Q862F3). The assay can be described thus: The compound was evaluated for inhibition of colchicine binding to tubulin. The class given is protein assay. As to conditions: concentration not given here. A digest of the protocol: as §2
In assay [14] the target is T1, Tubulin. Briefly: The compound was evaluated for inhibition of tubulin polymerization, which is purified from bovine brain. It counts as functional. In outline:
as §1

One may read the GI50 as the concentration at which growth is held to half of that of the control. By IC50 is commonly meant the concentration that gives 50% inhibition. What is called inhibition is the share of the control response that was lost under treatment.

In the case of `CCOc1cc2c(cc1O)CC[C@@H]1[C@@H]2CC[C@]2(C)[C@@H](OS(=O)O[C@H]3CC[C@H]4[C@@H]5CCc6cc(O)c(OCC)cc6[C@H]5CC[C@]34C)CC[C@@H]12`, the GI50 was 0.49 µM in [1]; 1.3 µM in assay [2]; 0.27 µM in [3]; 1.1 µM in [4]; 0.83 µM in assay [5]; 0.22 µM in assay [6]. Moreover, the GI50 in assay [7] came to 0.57 µM; in [9], 1.1 µM; in assay [11] it was 2.6 µM. For the same compound, the IC50 in assay [8] came out at 5.9 µM. In addition, in assay [10], the inhibition was 24%.
Consider `CCOc1cc2c(cc1O)CC[C@@H]1[C@@H]2CC[C@]2(C)[C@@H](N)CC[C@@H]12.Cl`, for which the GI50 in assay [1] was 3.2 µM; in [2] it was 3.6 µM; in [3], 1.3 µM; in assay [4], 1.9 µM; in assay [5], 11 µM; in assay [6], 1.7 µM. The figures for the GI50 in assay [7], in assay [9] and in assay [11] were 4 µM, 3.3 µM and 5.2 µM, respectively. The IC50 in [8] was > 40 µM.
Take `CC(=O)Oc1cc2c(cc1OCC(F)(F)F)[C@H]1CC[C@]3(C)[C@@H](OC(C)=O)CC[C@H]3[C@@H]1CC2=O`: the GI50 in [1] came to 21 µM; in [2] it was 18 µM; in assay [3] it was 24 µM; in assay [4], 20 µM; in assay [5], 20 µM; in assay [6] it was 18 µM. The GI50 in [7] was 23 µM; in [9] it was 20 µM; in assay [11], 20 µM. Also, in assay [8], the IC50 was > 40 µM.
For `CC#Cc1cc2c(cc1O)CC[C@@H]1[C@@H]2CC[C@]2(C)[C@@H](O)CC[C@@H]12`, the GI50 was 0.48 µM in assay [1]; 0.5 µM in assay [2]; 0.34 µM in assay [3]; 3.6 µM in [4]; 1.7 µM in [5]; 0.13 µM in assay [6]. In addition, the GI50 in assay [7] worked out at 0.95 µM; in [9] it was 1.7 µM; in assay [11], 6.9 µM. Besides, the IC50 in [8] amounted to 4.8 µM. The compound also came in with an inhibition in assay [10] of 11%.
As to `CCOc1cc2c(c(OCC)c1O)CC[C@@H]1[C@@H]2CC[C@]2(C)[C@@H](O)CC[C@@H]12`, the GI50 in [1] amounted to 0.8 µM; in assay [3] it was 0.09 µM; in assay [4] it was 3.3 µM; in [5], 1.3 µM; in assay [6], 0.2 µM; in assay [9] it was 2.7 µM. This compound registered a GI50 in assay [11] of 4.8 µM. Besides, the IC50 in assay [8] worked out at 8.8 µM. This compound gave an inhibition in [10] of 1.5%.
Take `CCOc1cc2c(cc1O)/C(=N\O)C[C@@H]1[C@@H]2CC[C@]2(C)[C@@H](O)CC[C@@H]12`: the relative binding affinity (RBA) in assay [12] was < 0.001. The GI50 amounted to 0.011 µM in [1]; 0.017 µM in [2]; 0.017 µM in assay [3]; 0.026 µM in assay [4]; 0.011 µM in [5]; 0.01 µM in [6]. Also, the GI50 in assay [7] worked out at 0.013 µM; in assay [9], 0.079 µM; in assay [11], 0.021 µM. The compound also returned an inhibition in assay [13] of 63%. Besides, the IC50 in assay [14] is 1.1 µM.
In the case of `CCOc1cc2c(cc1O)CC[C@@H]1[C@@H]2CC[C@]2(C)[C@@H](O)CC[C@@H]12`, the GI50 in assay [1] was 0.026 µM; in assay [2], 0.016 µM; in assay [3], 0.016 µM; in assay [4] it was 0.065 µM; in assay [5], 0.018 µM; in [6] it was < 0.01 µM. Besides, the GI50 in assay [7] was found to be 0.014 µM; in [9], 0.076 µM; in assay [11], 0.039 µM. Moreover, the IC50 in assay [8] turned out to be 1.3 µM. For the same compound, in assay [10], the inhibition amounted to 51%.
On to `CCOc1cc2c(cc1O)/C(=N\NS(=O)(=O)c1ccc(C)cc1)C[C@@H]1[C@@H]2CC[C@]2(C)[C@@H](O)CC[C@@H]12`, for which the GI50 in [1] came out at 6.7 µM; in assay [3], 3.2 µM; in [4] it was 15 µM; in assay [5], 5.1 µM; in assay [7], 3.5 µM; in assay [9], 6.2 µM. The GI50 in assay [11] was 12 µM. In [8], the IC50 is > 40 µM.
On to `CCOc1cc2c(cc1O)/C(=N\N)C[C@@H]1[C@@H]2CC[C@]2(C)[C@@H](O)CC[C@@H]12`, for which the GI50 in assay [1] is 2.1 µM; in assay [2], 0.88 µM; in [3], 5.4 µM; in assay [4], 17 µM; in [5] it was 1.2 µM; in assay [6] it was 6.5 µM. The GI50 in assay [7] is 2.8 µM; in [9], 4.2 µM; in [11], 17 µM. Further, in assay [8], the IC50 came to 4.3 µM. In assay [10], the inhibition is 9.6%.
`CCOc1cc2c(cc1O)C=CC1C2CC[C@@]2(C)C1CC[C@@H]2O` (stereo not given in full): the GI50 in assay [1] was 1.1 µM; in assay [2], 4.8 µM; in assay [3] it was 1.9 µM; in assay [4] it was 2.1 µM; in assay [5], 3.9 µM; in assay [6] it was 0.34 µM. Further, the figures for the GI50 in assay [7], in assay [9] and in assay [11] were 2 µM, 3.8 µM and 4.6 µM, respectively. Besides, in assay [8], the IC50 came to 4.4 µM. Also, the inhibition in [10] turned out to be 8.6%.
In the case of `C[C@]12CC[C@@H]3c4cc(OCC(F)(F)F)c(O)cc4CC[C@H]3[C@@H]1CC[C@@H]2O`, the GI50 in assay [1] was found to be 3.2 µM; in assay [2] it was 2.3 µM; in [3], 0.46 µM; in assay [4] it was 7 µM; in assay [5] it was 12 µM; in assay [6] it was 0.28 µM. Further, the GI50 came to 1.4 µM in assay [7], 2.6 µM in [9] and 4.5 µM in assay [11]. Moreover, in assay [8], the IC50 worked out at 1.5 µM. This compound displayed an inhibition in [10] of 11%.
As to `CCOc1cc2c(cc1O)/C(=N\OC)C[C@@H]1[C@@H]2CC[C@]2(C)[C@@H](O)CC[C@@H]12`, the relative binding affinity (RBA) in assay [12] is < 0.001. The GI50 in assay [1] stood at 0.049 µM; in [2], 0.052 µM; in assay [3] it was 0.026 µM; in assay [4] it was 0.33 µM; in assay [5], 0.11 µM; in assay [6], 0.029 µM. The 50% growth inhibitory concentration (GI50) turned out to be 0.27 µM in assay [9] and 0.39 µM in [11]. This compound also registered an inhibition in assay [13] of 34%. For the same compound, the IC50 in assay [14] was found to be 1.4 µM.
Regarding `CCOc1cc2c(cc1O)C(=O)C[C@@H]1[C@@H]2CC[C@]2(C)[C@@H](O)CC[C@@H]12`, the GI50 in assay [1] is 0.02 µM; in assay [2] it was 0.01 µM; in assay [3], 0.63 µM; in assay [4] it was 0.17 µM; in assay [5] it was 0.03 µM; in assay [6], < 0.01 µM. The 50% growth inhibitory concentration (GI50) in assay [7] was found to be 0.71 µM; in assay [9] it was 0.13 µM; in assay [11], 0.18 µM. The compound also came in with an IC50 in assay [8] of 4.1 µM. For the same compound, in [10], the inhibition was found to be 19%.
For the compound `CC(=O)Oc1cc2c(cc1OC(C)=O)[C@H]1CC[C@]3(C)[C@@H](OC(C)=O)CC[C@H]3[C@@H]1CC2`, the GI50 in assay [1] was determined as 5.1 µM; in [2] it was 2.5 µM; in [3] it was 6.4 µM; in assay [4], 3.2 µM; in assay [5] it was 4.8 µM; in assay [6], 0.32 µM. Also, the GI50 was found to be 3.5 µM in [7], 3.7 µM in assay [9] and 5.1 µM in assay [11]. The IC50 in assay [8] is > 40 µM.
As for `CCOc1cc2c(cc1O)[C@@H](O)C[C@@H]1[C@@H]2CC[C@]2(C)[C@@H](O)CC[C@@H]12`, the GI50 in [1] is 0.35 µM; in assay [2], 0.28 µM; in assay [3], 0.35 µM; in assay [4] it was 0.71 µM; in assay [6], 5.4 µM; in [9], 0.83 µM. In [11], this compound yielded a GI50 of 0.66 µM. The IC50 in assay [8] amounted to 2.9 µM. Also, the inhibition in assay [10] was found to be 12%.
For `CCOc1cc2c(cc1O)C(N)C[C@@H]1[C@@H]2CC[C@]2(C)[C@@H](O)CC[C@@H]12` (stereo not given in full), the GI50 in [1] is 40 µM; in [2], 19 µM; in [3] it was 45 µM; in assay [4], > 100 µM; in assay [5] it was 26 µM; in [6], 16 µM. The values for the GI50 in assay [9] and in [11] were 40 µM and 59 µM, respectively. For the same compound, the IC50 in [8] is > 40 µM.
